Only some compounds are listed: those with a hit (about 1.8% of all), similar ones and a draw of the others.
ARNT-TACC3 inh = disruptors of ARNT/TACC3 protein interaction, primary screen, biochemical, AlphaScreen, single concentration. Transforming acidic coiled-coil-containing protein 3 (Homo sapiens), Q9Y6A5. AlphaScreen His-ARNT PAS-B/GST-TACC3 binding, luminescence; TACC3 fragment carries E629A point mutation. inhibition, % at 9.99 µM. 0.66% of 390,000 active;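 active = mean inhibition of replicates at least 50% and at least half of replicates each reaching 50%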;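 note: 0% = complete ARNT plus TACC3 wells and 100% = ARNT alone without TACC3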
GRK2 aptamer HTS = compounds blocking aptamer binding on GRK2 – biochemical, human GRK2, bead flow cytometry, HTS, primary screen; FAM-aptamer displacement from GRK2; inhibition of aptamer binding, % at 10 µM; 0.59% of 330,000 active; AID 488847, 2010;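 active = inhibition of aptamer binding above 40%, roughly 3 SD of noise, on plates passing a quality check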;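 note: median bead fluorescence of bound FAM aptamer so fluorescent compounds give negative values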
Target sequence (P25098 whole entry, looked up): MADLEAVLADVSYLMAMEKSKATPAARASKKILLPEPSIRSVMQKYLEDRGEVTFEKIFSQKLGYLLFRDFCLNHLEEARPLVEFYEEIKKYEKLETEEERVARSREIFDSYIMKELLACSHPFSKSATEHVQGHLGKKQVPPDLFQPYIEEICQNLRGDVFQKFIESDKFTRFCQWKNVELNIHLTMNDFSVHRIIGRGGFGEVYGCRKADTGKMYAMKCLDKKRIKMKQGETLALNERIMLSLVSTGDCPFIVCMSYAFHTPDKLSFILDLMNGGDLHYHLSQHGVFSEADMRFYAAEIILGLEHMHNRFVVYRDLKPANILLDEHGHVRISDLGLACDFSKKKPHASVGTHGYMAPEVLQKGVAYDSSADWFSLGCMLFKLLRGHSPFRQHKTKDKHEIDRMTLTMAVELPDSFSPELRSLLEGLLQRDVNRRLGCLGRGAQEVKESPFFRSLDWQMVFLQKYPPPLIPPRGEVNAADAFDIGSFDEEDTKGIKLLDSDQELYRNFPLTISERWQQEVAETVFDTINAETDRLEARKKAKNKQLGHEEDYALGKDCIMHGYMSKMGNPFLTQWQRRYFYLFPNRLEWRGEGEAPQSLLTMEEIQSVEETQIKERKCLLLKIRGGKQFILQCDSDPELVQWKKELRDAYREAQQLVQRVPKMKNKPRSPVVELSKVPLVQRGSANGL
CAL PDZ FP-1 = CAL PDZ peptide-binding inhibitors, primary screen, biochemical, fluorescence polarization, Cer-tagged CAL PDZ, HTS; AID 504414, 2011; inhibition, % at 20 µM; Golgi-associated PDZ and coiled-coil motif-containing protein (Homo sapiens), Q9HD26; 0.02% of 330,000 active; purified CAL PDZ, TMR-peptide fluorescence polarization, 1 h;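 active = highest replicate inhibition of at least 40%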;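 note: plate controls were DMSO neutral control wells for no effect and unlabeled competitor peptide control wells for full effect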
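Read-out basis: mP drop reported as inhibition | Assay system: Tagged CAL PDZ protein CerCALP, purified | Benchmarks: Unlabelled peptide for full inhibition, DMSO wells as neutral | Schedule: 1 h incubation at room temperature before polarization reading | Buffer or medium: Sodium phosphate/NaCl buffer pH 7.4 with TCEP, IgG, Thesit | Doses: Single point, 20 µM | Measured by: Fluorescence polarization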
CAL PDZ FP-2 = untagged CAL PDZ binding inhibitors, primary screen, biochemical, fluorescence polarization, HTS. Golgi-associated PDZ and coiled-coil motif-containing protein (Homo sapiens), Q9HD26. purified CAL PDZ, TMR-peptide fluorescence polarization, 1 h. inhibition, % at 24.9 µM. 0.92% of 300,000 active. AID 602252, 2012;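 active = mean inhibition of at least 30% with at least half of replicates also reaching 30%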;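 note: 0% = DMSO neutral control and 100% = excess unlabeled competitor peptide PRC23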
Tn6 DDE FP = inhibitors of Tn6 peptide binding to fibrin DD(E), primary screen, biochemical, fluorescence polarization, human fibrin, Tn6 probe | Fibrinogen beta chain (Homo sapiens), P02675 | Fibrin DD(E) TRITC-Tn6 fluorescence polarization displacement | 0.21% of 370,000 active | inhibition, % at 8.3 µM | AID 720509, 2013;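 active = inhibition above a per-campaign cutoff: mean of compounds within control limits plus 3 SD, cut at about 15% in these data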;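 note: 0% = median of all compound wells on the plate and 100% = blocking peptide control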
Tn7 DDE FP = inhibitors of Tn7 peptide binding to fibrin DD(E), primary screen, biochemical, fluorescence polarization, human fibrin, Tn7 probe | Fibrinogen beta chain (Homo sapiens), P02675 | FP displacement of FITC-Tn7 peptide from fibrin DD(E); 0% = median of compound wells per plate | inhibition, % at 8.3 µM | 0.13% of 370,000 active;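 active = inhibition above the mean of compounds falling within the control limits plus 3 SD of them, cut at about 14% in these data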;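 note: 0% = plate median of compound wells and 100% = 10 µM Aha-Tn7 peptide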
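system = human fibrin DD(E) protein | quantity = DD(E) 2 µM final | medium = Tris/NaCl/CaCl2 buffer, pH 7.8 | also added = labelled Tn7 tracer, 0.1 µM | compound dosing = single point at 8.3 µM | timing = compound with protein 10 min, then 3 h after probe, room temperature | signal = FP measurement | benchmarks = Aha-Tn7 high control | repeats = one replicate per compound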
An asterisk follows results filed as active; . = no result shown; + = active, no number.

SMILES	ARNT-TACC3 inh	GRK2 aptamer HTS	CAL PDZ FP-1	CAL PDZ FP-2	Tn6 DDE FP	Tn7 DDE FP
CCOc1ccc2nc(N(CCN(CC)CC)C(=O)/C=C/c3cccs3)sc2c1	-3	0	-1	31*	3	-2
CCc1ccc2nc(N(CCN(C)C)C(=O)c3ccc4ccccc4c3)sc2c1	3	0	-2	69*	.	.
COc1ccc(/C=N/NC(=O)CNC(=O)c2ccncc2)cc1OC	0	0	-1	55*	-8	8
Cc1ccc(NC(=S)NNC(=O)c2nnn(-c3ccccc3)c2C)cc1	59*	2	-1	-2	5	-4
CNC[C@@H]1Oc2ccc(NS(=O)(=O)c3ccccc3)cc2C(=O)N([C@H](C)CO)C[C@@H]1C	0	.	.	.	.	.
COc1ccccc1C(=O)N/N=C(\C)CC(=O)Nc1ccc(Cl)cn1	4	0	-1	65*	0	0
Cc1ccccc1S(=O)(=O)N1[C@H](C#N)[C@H](c2ccc(C#CC3CCCCC3)cc2)[C@H]1CO	15	.	.	.	.	.
COc1ccc(OC)c(CN2C(=O)c3ccccc3C2c2nnnn2-c2ccc3c(c2)OCCO3)c1 (stereo not given)	.	.	.	.	4	3
CCCn1c(=O)c2c(nc3n2CCCN3Cc2ccccc2)n(C)c1=O	49*	1	0	-3	1	0
C=CCN1C(=O)c2ccc(C(=O)N(C)CC(=O)Nc3ccccc3Br)cc2C1=O	-4	1	-1	-3	0	0
CCSC1=N/C(=C\c2ccccc2)C(=O)N1	-2	0	0	61*	4	-3
Nc1nc(-n2cnnc2)nn1-c1ccccc1	-6	1	-2	-2	2	5
O=C(CSc1ccccn1)N1CCCC(Nc2ccccc2)C1 (stereo not given)	1	.	0	.	-6	-3
CCOc1ccc(OCCC(=O)OCC(=O)Nc2cc(S(=O)(=O)N3CCOCC3)ccc2OC)cc1	-2	.	0	21	1	3
O=c1[nH]c2nc(Cl)nc(Cl)c2[nH]1	-3	.	-1	81*	3	0
O=c1c2ccccc2oc2cc(Br)ccc12	1	.	-1	89*	1	6
COCCn1c(-c2ccc(OC)cc2)cnc1N	45*	1	-2	15	-6	-3
CC(C)(C)NC(=O)Cn1c(Cl)nc2ccccc21	1	2	1	69*	7	-4
CCCN(CC(=O)Nc1ccccc1C)C(=O)c1sc2ccccc2c1Cl	-1	0	0	61*	-3	-3
COc1cc(/C=N/N=C2/NC(=O)C(CC(=O)O)S2)ccc1OCc1ccc(Cl)cc1 (stereo not given)	-4	1	-3	-4	4	4
COc1ccccc1-n1cc(-c2ccc([N+](=O)[O-])cc2)[nH]c1=S	-9	7	1	63*	-7	-5
COc1[nH]c(/N=C/c2ccccc2)c(C#N)c1C#N	14	0	2	9	38*	6
C[C@H](CO)N1C[C@H](C)[C@H](CN(C)C(=O)Nc2ccc(C(F)(F)F)cc2)Oc2ccc(NC(=O)CCCCCC(=O)Nc3ccccc3N)cc2CC1=O	0	.	.	.	.	.
CC(=O)NCCCc1nc2ccccc2n1Cc1c(F)cccc1Cl	-18	3	0	-3	3	-6
COC(=O)N=Nc1c(O)[nH]c2ccc(Br)cc12	-1	2	-3	-1	-6	-5
SMILES	ARNT-TACC3 inh	GRK2 aptamer HTS	CAL PDZ FP-1	CAL PDZ FP-2	Tn6 DDE FP	Tn7 DDE FP
COc1ccc(C2CC(=O)Oc3c(C(CCN4CCCC(C)C4)c4ccc(N(C)C)cc4)c(OC)cc(OC)c32)cc1 (stereo not given)	20	0	-1	-3	-3	-6
CN1[C@H](C(=O)NCCc2ccccc2)[C@@H](CO)[C@@H]2Cn3c(ccc(-c4ccccc4)c3=O)[C@@H]21	4	.	.	.	.	.
O=C(c1ccc(S(=O)(=O)N2CCCC2)cc1)N1CCCCCC1	-9	1	-1	67*	3	0
Cc1sc2nc(SCC(=O)Nc3ccc(S(N)(=O)=O)cc3)[nH]c(=O)c2c1C	-6	4	0	44*	-9	-3
COc1ccccc1/C=C/C=N/n1c(-c2cc(C)[nH]n2)n[nH]c1=S	-1	12	0	-5	9	3
CCC(CC)NC(=O)COC(=O)c1ccc(OCC(=O)Nc2ccccc2OC)c(OC)c1	-19	0	1	44*	5	1
Nn1c(SCC(=O)Nc2cccc3ccccc23)nnc1-c1cc(-c2ccc(Cl)cc2)n[nH]1	.	.	.	.	6	2
O=C1C(Cl)=C(NCCN2CCOCC2)C(=O)c2ccccc21	66*	5	0	0	-6	-4
CC(C)C[C@H]1COc2cc(Br)ccc2S(=O)(=O)N1Cc1cn(CCC2OCCCO2)nn1	.	.	.	.	6	-6
Cc1ccc(NC(=O)c2cccs2)cc1NC(=O)c1cccnc1	-3	0	-1	105*	-2	1
Cc1noc(C)c1NC(=O)N(C)C[C@H]1Oc2c(NC(=O)c3ccncc3)cccc2C(=O)N([C@H](C)CO)C[C@H]1C	-3	.	.	.	.	.
COC(=O)C[C@H]1C[C@@H]2c3cc(NC(=O)Cc4ccncc4)ccc3O[C@@H]2[C@@H](CO)O1	6	.	.	.	.	.
O=C1NC(=S)NC1=Cc1ccco1	60*	.	1	.	5	-4
O=C(N/N=C/c1ccccc1)C(O)c1ccccc1 (stereo not given)	4	0	-4	.	3	1
C[C@@H]1CN([C@H](C)CO)C(=O)c2cccc(NS(C)(=O)=O)c2O[C@@H]1CN(C)C(=O)Nc1ccc(C(F)(F)F)cc1	-5	.	.	.	.	.
O=C(O)c1ccc(/C=C/c2nc3ccccc3c(=O)[nH]2)cc1	-5	2	2	+	-1	4
Cc1cc(N2CCN(c3ccccc3)CC2)nc2ccccc12	-2	1	.	62*	5	-1
CO[C@@H]1CN(C)C(=O)c2ccc(NC(=O)NC3CCCCC3)cc2OC[C@@H](C)N(C)C[C@H]1C	-7	.	.	.	.	.

Screening data deposited in PubChem by several laboratories.
